Screening results: PubChem, several laboratories
In the library only some 4.1% were active in any assay of this set; here they are far more common.
KCNQ1 act – potentiators or activators of human KCNQ1 potassium channel; P51787; CHO-K1 KCNQ1, thallium flux FluxOR fluorescence; hits give high values; B-score at 10 µM; 0.35% of 310,000 active; AID 2648;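 active means fluorescence ratio B-score, a plate-corrected score, at least three library SD, with initial intensity B-score within 5 SD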
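Test system: CHO-K1 cells stably expressing KCNQ1 / Medium: assay buffer / Also added: depolarizing K+/Tl+ stimulus, K2SO4 and Tl2SO4 each 12.5 mM in 5x stock / Incubation: 90 min dye loading and 20 min compound exposure, both at room temperature / Signal: thallium influx via FluxOR fluorescence, kinetic imaging / Evaluation: B score of baseline-normalized fluorescence ratio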
hERG rescue – shields human hERG channel from block by proarrhythmic agents | CHO-hERG, FluxOR thallium flux, dofetilide IC70 present | activation (rescue from dofetilide block), less the hit threshold, % at 10 µM | 0.51% of 310,000 active | Q12809;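 active means activation above the mean of controls blocked by dofetilide plus 5 SD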;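 further: thallium influx through hERG after potassium depolarization seen as dye fluorescence rise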
KCNK3 block – human KCNK3 channel inhibition, primary screen. O14649. CHO-KCNK3 thallium flux, FluxOR fluorescence; hits give low values. B-score at 10 µM. 0.84% of 340,000 active. AID 602410;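 active means B-score under library mean minus 4 SD, starting fluorescence ratio at most library mean plus 5 SD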;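 further: more negative B-score means stronger inhibition of thallium flux through KCNK3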
Target sequence (O14649 whole entry, looked up): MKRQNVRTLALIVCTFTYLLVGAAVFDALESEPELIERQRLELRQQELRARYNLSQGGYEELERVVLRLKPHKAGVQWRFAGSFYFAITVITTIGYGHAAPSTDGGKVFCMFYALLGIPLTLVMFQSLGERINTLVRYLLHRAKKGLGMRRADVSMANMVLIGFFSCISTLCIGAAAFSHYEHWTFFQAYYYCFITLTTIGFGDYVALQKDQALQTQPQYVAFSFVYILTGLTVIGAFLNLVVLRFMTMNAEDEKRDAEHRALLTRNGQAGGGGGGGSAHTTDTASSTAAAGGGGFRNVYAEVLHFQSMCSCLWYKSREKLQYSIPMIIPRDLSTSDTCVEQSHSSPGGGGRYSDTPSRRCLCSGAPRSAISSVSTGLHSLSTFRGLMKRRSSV
KCC2 mod – KCC2 (human) Cl- transport modulation | Q9H2X9 | 2.2% of 190,000 active | KCC2 cells, thallium flux FluoZin-2 fluorescence | B-score of Tl+ flux slope (higher = more flux/activation; lower = inhibition) at 10 µM;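 active means thallium flux slope and its plate-corrected score both differing from the plate sample mean at a set confidence after two filtering rounds, in either direction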;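 further: slope of fluorescence scaled to starting intensity during 10 to 20 s after thallium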
KCNQ1 inh – human KCNQ1 channel inhibition. CHO-K1 KCNQ1, FluxOR thallium flux fluorescence; hits give high values. B-score at 10 µM. 1.3% of 310,000 active;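 active means compounds whose thallium flux B-score, printed positive for inhibition, exceeds three library SD while starting fluorescence stays within three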;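 further: channel opened by potassium depolarization with thallium stimulus after 20 min compound exposure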
KCNK9 block – blocks the human KCNK9 two-pore domain potassium channel | AID 488922 | Q9NPC2 | 1.2% of 310,000 active | HEK293 KCNK9, FluxOR thallium flux fluorescence; hits give low values | B-score at 10 µM;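 active means ratio B-score over 3 SD below the library mean, with starting fluorescence within 5 SD of its mean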;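 further: negative B-score means less thallium flux so channel inhibition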
KCNK9 block conf – human KCNK9 inhibitor confirmation | shares compounds with KCNK9 block | HEK293 KCNK9 cells, FluxOR thallium flux fluorescence | 43% of 4,900 active | inhibition, % at 10 µM;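 active means thallium signal inhibited by more than 5 SD of the compound-free buffer control wells, on both duplicate plates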;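 further: 0% = assay buffer control wells without compound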
Kir2-1 spec – tests whether KCNK9 modulators also affect mouse Kir2.1; 4% of 4,900 active; inhibition, % at 10 µM; shares compounds with KCNK9 block; AID 492993; Kir2.1 cells, FluxOR thallium flux fluorescence;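 active means thallium signal drop more than 5 SD beyond the mean of the no-compound control wells, seen in both duplicate plates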;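 further: signal is fluorescence rise after thallium addition divided by baseline fluorescence; plate controls were assay buffer only for no effect and full block by chlorpromazine control for full effect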
KCNK9 uninduced – non-induced cell nonspecific activity of KCNK9 modulators; non-induced KCNK9-HEK293, FluxOR thallium flux; 40% of 4,900 active; inhibition, % at 10 µM; shares compounds with KCNK9 block; AID 492997;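 active means thallium signal drop beyond 5 SD of the untreated control mean, on both duplicate plates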;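 further: plate controls were buffer only IC0 wells for no effect and SID17386958 at its maximal inhibitory level for full effect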
KCNK3 inh conf – confirmation of human KCNK3 two-pore domain potassium channel inhibitors; shares compounds with KCNK3 block; AID 651638; ratio percent of control, % at 10 µM; CHO-KCNK3 thallium flux, FluxOR fluorescence; 0% buffer, 100% carvedilol maximal block; 99% of 2,400 active;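 active means ratio percent of control, averaged over triplicates, above buffer control mean plus 5 SD, cut at about 64% in these data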;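 further: ratio is the fluorescence rise from min to max over baseline after thallium stimulus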
KCNK3 uninduced – activity in cells without induced KCNK3 expression | 40% of 2,400 active | non-induced KCNK3 parental cells, FluxOR thallium flux; hits give low values | thallium flux ratio (lower = more inhibition) at 10 µM | shares compounds with KCNK3 block;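 active means thallium flux ratio, averaged over three wells, more than 5 SD below the buffer control mean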;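 further: host cells are CHO cells without KCNK3 induction; ratio is peak minus trough fluorescence over baseline then normalized to buffer controls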
Active calls of the source: *; i = inactive; . = no result given.

SMILES	KCNQ1 act	hERG rescue	KCNK3 block	KCC2 mod	KCNQ1 inh	KCNK9 block	KCNK9 block conf	Kir2-1 spec	KCNK9 uninduced	KCNK3 inh conf	KCNK3 uninduced
O=C(/C=C/Nc1ccccc1Oc1ccccc1)c1ccco1	i	-12	-13*	0.0059	i	-17*	47%*	i	37%*	122*	i
O=C(CN1CCN(c2ccccc2Cl)CC1)NC1CCCc2ccccc21 (centres undefined)	i	-10	i	-0.99	i	i	i	i	i	.	.
CCCC(=O)Nc1nc2c(s1)COc1ccccc1-2	i	-6	i	.	i	i	.	.	.	.	.
CCc1cc2c(N3CCN(c4ccccc4)CC3)ncnc2s1	i	-16	-13*	-0.29	i	i	i	i	23%*	135*	0.15*
O=C(Nc1nc2c(s1)CCCC2)c1nn(Cc2ccccc2)c(=O)c2ccccc12	i	-7	-9*	-0.39	i	-14*	72%*	i	i	101*	i
COc1cccc2cc(C(=O)NCc3ccccc3Cl)c(=O)oc12	i	-9	i	.	i	i	.	.	.	.	.
Cc1ccc(S(=O)(=O)N(C)C)cc1NC(=O)c1cc(C(C)(C)C)nn1Cc1ccccc1	i	-5	-12*	-0.59	i	-16*	40%*	i	33%*	128*	0.14*
COc1cc2c(cc1OC)CN(C(=O)c1oc3ccccc3c1C)CC2	i	-6	-10*	.	i	-9.9*	34%*	i	33%*	100*	i
COc1cc(CN(C2CC2)S(=O)(=O)c2ccccc2Br)cc(OC)c1	.	.	i	.	.	.	.	.	.	.	.
Cc1cc(C)c2nc(C)cc(N/N=C/c3ccc(O)cc3)c2c1	i	-36	-12*	.	10*	-15*	72%*	36%*	i	135*	0.12*
Cc1cccc(C)c1OCC(=O)Nc1oc(-c2ccccc2)c(-c2ccccc2)c1C#N	i	-4	i	-0.81	i	-17*	32%*	i	24%*	119*	0.15*
Cc1sc(NC(=O)c2ccccc2)c(C(c2ccc(Cl)cc2)N2CCN(CCO)CC2)c1C (centres undefined)	i	-2	i	-0.24	i	i	.	.	.	.	.
CCOC(=O)c1ccc2c(c1)nc(COc1ccc3ccccc3c1)n2CC	i	-12	-10*	.	i	-13*	59%*	i	44%*	125*	0.13*
CC(Sc1n[nH]c(N)n1)C(=O)Nc1cccc2ccccc12 (centres undefined)	.	.	i	.	.	.	.	.	.	.	.
COc1ccc(NC(=O)Cc2nnc(SCC(=O)Nc3nccs3)n2C)cc1	i	-6	i	.	i	i	.	.	.	.	.
Cc1nc(NCc2ccccn2)c2c3c(sc2n1)CCCC3	i	-7	i	-2.4	i	i	i	i	i	.	.
O=C(Nc1cccc(-c2cn3cccnc3n2)c1)c1ccc(Br)o1	i	-13	-9.6*	-0.043	i	-8.7*	40%*	i	i	95*	i
S=c1[nH]nc(-c2ccncc2)n1Cc1ccco1	i	-5	i	-0.61	i	i	.	.	.	.	.
